Key:
Rattus norvegicus [1] = experiment: Reduction of photochemically induced cerebral focal ischemia in rat was evaluated at 20.0 mg/kg intravenous dose; format: functional
In short: (§1)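 Male rats (300-350 g) under halothane (3 vol% induction, 1.2 vol% maintenance in O2). Rose Bengal (5 mg in 1 mL) infused through the femoral vein, then thrombotic focal cortical ischemia induced photochemically with light. Drug given iv 30 min after ischemia to groups of 5-7 rats. Infarct volume (mm3) measured by image analysis of cresyl violet-stained 20-µm sections.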

Glutamate NMDA receptor = experiment: Inhibition against NMDA receptor by displacement of [3H]TCP binding from rat cortical membranes; format: cell membranes, Membrane
Rattus norvegicus [2] = experiment: Percent change in reduction of photochemically induced cerebral focal ischemia in control and treated rat at 3.0 mg/kg intravenous dose; format: functional; in short: as §1
Rattus norvegicus [3] = experiment: Reduction of photochemically induced cerebral focal ischemia in rat was evaluated 3.0 mg/kg intravenous dose; format: functional; in short: as §1
Rattus norvegicus [4] = experiment: Percent change in reduction of photochemically induced cerebral focal ischemia in control and treated rat at 20 mg/kg intravenous dose; format: functional; in short: as §1
Gerbillinae [5] = experiment: Carotid artery occlusion-induced hippocampal damage was evaluated 15 min before carotid occlusion at 60 mg/kg intraperitoneal dose.; format: functional, Hippocampus
In short: (§2)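 Male Mongolian gerbils (65-75 g, n = 14-15) under halothane (2.6 vol% induction, 1.2 vol% maintenance in N2:O2 2:1). Forebrain ischemia by bilateral 5-min carotid occlusion with reperfusion. Drug given ip 15 min before or 15 min after occlusion. CA1 cell necrosis rated on a 0-4 scale (0 none to 4 all CA1 cells). Group means compared by t-test.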

Rattus norvegicus [6] = experiment: Reduction of photochemically induced cerebral focal ischemia in rat was evaluated at 1.0 mg/kg intravenous dose; format: functional; in short: as §1
Gerbillinae [7] = experiment: Percent reduction of carotid artery occlusion-induced hippocampal damage at 30 mg/kg intraperitoneal dose.; format: functional, Hippocampus; in short: as §2
Rattus norvegicus [8] = experiment: Percent change in reduction of photochemically induced cerebral focal ischemia in control and treated rat at 1.0 mg/kg intravenous dose; format: functional; in short: as §1
Rattus norvegicus [9] = experiment: Reduction of photochemically induced cerebral focal ischemia in rat was evaluated 10.0 mg/kg intravenous dose; format: functional; in short: as §1
Gerbillinae [10] = experiment: Carotid artery occlusion-induced hippocampal damage was evaluated 15 min after carotid occlusion 60 mg/kg intraperitoneal dose; format: functional, Hippocampus; in short: as §2
Gerbillinae [11] = experiment: Carotid artery occlusion-induced hippocampal damage was evaluated 15 min before carotid occlusion at 30 mg/kg intraperitoneal dose.; format: functional, Hippocampus; in short: as §2
Mus musculus = experiment: Effective dose required for 50% inhibition of clonic seizures in mice induced by racemic NMDLA when administered intraperitoneally; format: functional; settings: ip
In short: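 Swiss Webster mice, 10 per group, dosed ip with drug in distilled water 0.5 h before N-methyl-D,L-aspartic acid 350 mg/kg sc. Each mouse observed 30 min for clonic seizures lasting at least 3 s; protection means no seizure in that time. Controls received vehicle. ED50 taken at time of peak effect from three or more doses, Litchfield-Wilcoxon method.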

Rattus norvegicus [12] = experiment: Reduction of photochemically induced cerebral focal ischemia in rat was evaluated at 10 mg/kg intravenous dose; format: functional; in short: as §1
Gerbillinae [13] = experiment: Percent reduction Carotid artery occlusion-induced hippocampal damage at 10 mg/kg intraperitoneal dose.; format: functional, Hippocampus; in short: as §2
Gerbillinae [14] = experiment: Carotid artery occlusion-induced hippocampal damage was evaluated 15 min after carotid occlusion 30 mg/kg intraperitoneal dose; format: functional, Hippocampus; in short: as §2
Gerbillinae [15] = experiment: Carotid artery occlusion-induced hippocampal damage was evaluated 15 min after carotid occlusion 10 mg/kg intraperitoneal dose; format: functional, Hippocampus; in short: as §2
Gerbillinae [16] = experiment: Percent reduction Carotid artery occlusion-induced hippocampal damage at 30 mg/kg intraperitoneal dose.; format: functional, Hippocampus; in short: as §2
Gerbillinae [17] = experiment: Carotid artery occlusion-induced hippocampal damage was evaluated by using compound 15 min before carotid occlusion at 30 mg/kg intraperitoneal dose; format: functional, Hippocampus; in short: as §2
Rattus norvegicus [18] = experiment: Reduction of photochemically induced cerebral focal ischemia in rat was evaluated at 3.0 mg/kg intravenous dose; format: functional; in short: as §1
Gerbillinae [19] = experiment: Percent reduction Carotid artery occlusion-induced hippocampal damage at 50 mg/kg intraperitoneal dose.; format: functional, Hippocampus; in short: as §2
Rattus norvegicus [20] = experiment: Evaluated for reduction of NMDA-induced necrosis volume at 100 mg/kg subcutaneous dose in rats.; format: functional
In short: (§3)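 Male Sprague-Dawley rats (280-310 g) under chloral hydrate (400 mg/kg ip). Unilateral dorsal hippocampal CA1 lesion made by stereotaxic infusion of NMDA 20 nmol over 5 min. Drugs given sc or ip 1 h before infusion. Brains perfusion-fixed at 7 days and cresyl violet-stained; lesion volume measured by image analysis. n = 4 per group, compared with control by t-test.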

Rattus norvegicus [21] = experiment: Reduction of photochemically induced cerebral focal ischemia in rat was evaluated at 0.3 mg/kg intravenous dose; format: functional; in short: as §1
Gerbillinae [22] = experiment: Carotid artery occlusion-induced hippocampal damage was evaluated 15 min after carotid occlusion 50 mg/kg intraperitoneal dose; format: functional, Hippocampus; in short: as §2
Rattus norvegicus [23] = experiment: Percent change in reduction of photochemically induced cerebral focal ischemia in control and treated rat at 3 mg/kg intravenous dose; format: functional; in short: as §1
Rattus norvegicus [24] = experiment: Evaluated for reduction of NMDA-induced necrosis at 100 mg/kg subcutaneous dose in rats.; format: functional; in short: as §3
Rattus norvegicus [25] = experiment: Percent change in reduction of photochemically induced cerebral focal ischemia in control and treated rat at 0.3 mg/kg intravenous dose; format: functional; in short: as §1
Rattus norvegicus [26] = experiment: Percent change in reduction of photochemically induced cerebral focal ischemia in control and treated rat at 10 mg/kg intravenous dose; format: functional; in short: as §1
Rattus norvegicus [27] = experiment: Evaluated for reduction of NMDA-induced necrosis volume at 30 mg/kg subcutaneous dose in rats.; format: functional; in short: as §3
Rattus norvegicus [28] = experiment: Evaluated for reduction of NMDA-induced necrosis at 30 mg/kg subcutaneous dose in rats.; format: functional; in short: as §3
Rattus norvegicus [29] = experiment: Evaluated for reduction of NMDA-induced necrosis volume at 0.7 mg/kg intraperitoneally dose in rats.; format: functional; settings: route intraperitoneal; in short: as §3
Rattus norvegicus [30] = experiment: Reduction of photochemically induced cerebral focal ischemia in rat was evaluated by using control at 3 mg/kg intravenous dose; format: functional; in short: as §1
Rattus norvegicus [31] = experiment: Evaluated for reduction of NMDA-induced necrosis at 2.0 mg/kg intraperitoneal dose in rats.; format: functional; in short: as §3
Gerbillinae [32] = experiment: Carotid artery occlusion-induced hippocampal damage was evaluated by using compound 15 min before carotid occlusion at 5 mg/kg intraperitoneal dose.; format: functional, Hippocampus; in short: as §2
Rattus norvegicus [33] = experiment: Evaluated for reduction of NMDA-induced necrosis volume at 7.0 mg/kg intraperitoneally dose in rats.; format: functional; settings: route intraperitoneal; in short: as §3
Gerbillinae [34] = experiment: Carotid artery occlusion-induced hippocampal damage was evaluated by using control 15 min before carotid occlusion at 5 mg/kg intraperitoneal dose.; format: functional, Hippocampus; in short: as §2
Rattus norvegicus [35] = experiment: Evaluated for reduction of NMDA-induced necrosis at 7.0 mg/kg intraperitoneal dose in rats.; format: functional; in short: as §3
Rattus norvegicus [36] = experiment: Evaluated for reduction of NMDA-induced necrosis at 0.7 mg/kg intraperitoneal dose in rats.; format: functional; in short: as §3
Rattus norvegicus [37] = experiment: Evaluated for reduction of NMDA-induced necrosis volume at 2.0 mg/kg intraperitoneally dose in rats.; format: functional; settings: route intraperitoneal; in short: as §3
Rattus norvegicus [38] = experiment: Reduction of photochemically induced cerebral focal ischemia in rat was evaluated by using compound at 3 mg/kg intravenous dose; format: functional; in short: as §1
Gerbillinae [39] = experiment: Percent reduction of carotid artery Carotid artery occlusion-induced hippocampal damage at 5 mg/kg intraperitoneal dose.; format: functional, Hippocampus; in short: as §2
Rattus norvegicus [40] = experiment: Reduction of photochemically induced cerebral focal ischemia in rat was evaluated at 0.1 mg/kg intravenous dose; format: functional; in short: as §1
Gerbillinae [41] = experiment: Carotid artery occlusion-induced hippocampal damage was evaluated by using compound 15 min before carotid occlusion at 30 mg/kg intraperitoneal dose.; format: functional, Hippocampus; in short: as §2

Compound `CNC(Cc1ccccc1N)c1sccc1C.Cl` (single isomer, unassigned; (-)) has a Treated (Rattus norvegicus [1]) of 79, an IC50 (Glutamate NMDA receptor) of 57000 nM and a Change (Rattus norvegicus [2]) of 6%. For the same compound, the Treated (Rattus norvegicus [3]) was 73, the Change (Rattus norvegicus [4]) was 13% and the Treated (Gerbillinae [5]) was 0.9. The Treated (Rattus norvegicus [6]) was 66, the Reduction (Gerbillinae [7]) was 32% and the Change (Rattus norvegicus [8]) was 7%. It also gave a Treated (Rattus norvegicus [9]) of 93, a Treated (Gerbillinae [10]) of 3.3 and a Treated (Gerbillinae [11]) of 2.8.
With `CNc1ccccc1CC(c1sccc1C)N(C)C` (stereo not given) the ED50 (Mus musculus) was over 60 mg/kg.
`CNC(Cc1cc(Br)ccc1N)c1sccc1C` (stereo not given) gave an ED50 (Mus musculus) of over 5 mg/kg and an IC50 (Glutamate NMDA receptor) of 45 nM.
In the case of `Cc1ccsc1C(Cc1ccccc1N(C)C)N(C)C` (stereo not given), the ED50 (Mus musculus) is reported as over 60 mg/kg and the IC50 (Glutamate NMDA receptor) is reported as 330 nM.
`CNC(Cc1ccc(Cl)cc1N)c1sccc1C.Cl` (stereo not given) showed an ED50 (Mus musculus) of at least 60 mg/kg and an IC50 (Glutamate NMDA receptor) of 18000 nM.
Compound `CNc1ccccc1CC(NC)c1sccc1C.Cl` (stereo not given) has an ED50 (Mus musculus) of over 60 mg/kg and an IC50 (Glutamate NMDA receptor) of 3800 nM.
For `CNC(Cc1ccccc1N)c1ccc(C)s1` (stereo not given), the ED50 (Mus musculus) was over 60 mg/kg and the IC50 (Glutamate NMDA receptor) was 5200 nM.
`CNC(Cc1ccccc1N)c1sccc1C.Cl` (stereo in doubt; 3a) showed a Treated (Rattus norvegicus [12]) of 86, an ED50 (Mus musculus) of 27.8 mg/kg and a Reduction (Gerbillinae [13]) of 2%. The Treated (Gerbillinae [14]) was 2.13, the IC50 (Glutamate NMDA receptor) was 350 nM and the Treated (Gerbillinae [15]) was 2.8. The Reduction (Gerbillinae [16]) was 26%, the Treated (Gerbillinae [17]) was 0.3 and the Treated (Rattus norvegicus [18]) was 63. It also gave a Treated (Rattus norvegicus [6]) of 57, a Reduction (Gerbillinae [7]) of 75% and a Reduction (Gerbillinae [19]) of 18%. The Volume (Rattus norvegicus [20]) was 0.057 µM, the Treated (Rattus norvegicus [21]) was 72 and the Change (Rattus norvegicus [8]) was -27%. The Treated (Gerbillinae [22]) was 2.13, the Change (Rattus norvegicus [23]) was -16% and the Reduction (Rattus norvegicus [24]) was 68%. It also gave a Change (Rattus norvegicus [25]) of 0% and a Change (Rattus norvegicus [26]) of 6%.
`Cc1ccsc1C(N)Cc1ccccc1N.Cl` (stereo not given) gave an ED50 (Mus musculus) of 19 mg/kg and an IC50 (Glutamate NMDA receptor) of 4000 nM.
Compound `CCCNC(Cc1ccccc1N)c1sccc1C.Cl` (stereo not given) has an ED50 (Mus musculus) of 14.1 mg/kg and an IC50 (Glutamate NMDA receptor) of 130 nM.
With `CCNC(Cc1ccccc1N)c1sccc1C.Cl` (stereo not given) the ED50 (Mus musculus) was 6.4 mg/kg, the IC50 (Glutamate NMDA receptor) was 43 nM and the Volume (Rattus norvegicus [20]) was 0.0098 µM. For the same compound, the Volume (Rattus norvegicus [27]) was 0.059 µM, the Reduction (Rattus norvegicus [24]) was 95% and the Reduction (Rattus norvegicus [28]) was 67%.
`CNC(Cc1ccc(C(F)(F)F)cc1N)c1sccc1C` (stereo not given) gave an IC50 (Glutamate NMDA receptor) of over 10000 nM.
`Cc1ccsc1C(Cc1ccccc1N)N(C)C` (stereo not given) gave an ED50 (Mus musculus) of over 60 mg/kg and an IC50 (Glutamate NMDA receptor) of 370 nM.
For `CNC(Cc1cc(Cl)ccc1N)c1sccc1C` (stereo not given), the ED50 (Mus musculus) was at least 30 mg/kg and the IC50 (Glutamate NMDA receptor) was 25 nM.
Work on `O=C(O)C1CN(CCCP(=O)(O)O)CCN1` (stereo not given) yielded an IC50 (Glutamate NMDA receptor) of over 100000 nM.
Compound `CNC(Cc1ccccc1N)c1cccs1.Cl` (stereo not given) has an ED50 (Mus musculus) of over 60 mg/kg.
Work on `C[C@]12N[C@H](Cc3ccccc31)c1ccccc12` [DIZOCILPINE] yielded an ED50 (Mus musculus) of 0.38 mg/kg, a Volume (Rattus norvegicus [29]) of 0.1 µM and a Control (Rattus norvegicus [30]) of 68. The Reduction (Rattus norvegicus [31]) was under 94%, the Treated (Gerbillinae [32]) was 0.8 and the Volume (Rattus norvegicus [33]) was 0.0025 µM. The Control (Gerbillinae [34]) was 1.05, the Reduction (Rattus norvegicus [35]) was under 98% and the Reduction (Rattus norvegicus [36]) was under 44%. It also gave a Change (Rattus norvegicus [23]) of -24%, a Volume (Rattus norvegicus [37]) of 0.01 µM and a Treated (Rattus norvegicus [38]) of 52. For the same compound, the Reduction (Gerbillinae [39]) was under 22%.
For `CNC(Cc1ccccc1N)c1sccc1C.Cl` (stereo in doubt; (+)3a), the IC50 (Glutamate NMDA receptor) was 180 nM, the Treated (Rattus norvegicus [6]) was 67 and the Reduction (Gerbillinae [7]) was 51%. It also gave a Change (Rattus norvegicus [8]) of 14%, a Treated (Rattus norvegicus [40]) of 59 and a Change (Rattus norvegicus [25]) of 13%. For the same compound, the Treated (Gerbillinae [41]) was 1.5.

Source: ChEMBL document CHEMBL1127745, “Synthesis, resolution, and SAR of (+/-)-2-amino-N-methyl-alpha-(3-methyl-2-thienyl)benzeneethanamine++ + and related analogs as noncompetitive NMDA antagonists with neuroprotective properties” (J Med Chem, 1994)
